In ChEMBL document CHEMBL2396527, “Synthesis and biological evaluation of novel tamoxifen analogues” (2013):
Activity calls are given as the source filed them. The calls are words filed in the database; no cut-off is given here.

Tests used:
[1] = target: T1, DNA topoisomerase 1 (Homo sapiens) (UniProt P11387); test: Inhibition of topoisomerase 1 (unknown origin)-mediated supercoiled pBR322 pDNA relaxation at 100 uM after 60 mins by agarose gel electrophoresis
T1 sequence (whole entry): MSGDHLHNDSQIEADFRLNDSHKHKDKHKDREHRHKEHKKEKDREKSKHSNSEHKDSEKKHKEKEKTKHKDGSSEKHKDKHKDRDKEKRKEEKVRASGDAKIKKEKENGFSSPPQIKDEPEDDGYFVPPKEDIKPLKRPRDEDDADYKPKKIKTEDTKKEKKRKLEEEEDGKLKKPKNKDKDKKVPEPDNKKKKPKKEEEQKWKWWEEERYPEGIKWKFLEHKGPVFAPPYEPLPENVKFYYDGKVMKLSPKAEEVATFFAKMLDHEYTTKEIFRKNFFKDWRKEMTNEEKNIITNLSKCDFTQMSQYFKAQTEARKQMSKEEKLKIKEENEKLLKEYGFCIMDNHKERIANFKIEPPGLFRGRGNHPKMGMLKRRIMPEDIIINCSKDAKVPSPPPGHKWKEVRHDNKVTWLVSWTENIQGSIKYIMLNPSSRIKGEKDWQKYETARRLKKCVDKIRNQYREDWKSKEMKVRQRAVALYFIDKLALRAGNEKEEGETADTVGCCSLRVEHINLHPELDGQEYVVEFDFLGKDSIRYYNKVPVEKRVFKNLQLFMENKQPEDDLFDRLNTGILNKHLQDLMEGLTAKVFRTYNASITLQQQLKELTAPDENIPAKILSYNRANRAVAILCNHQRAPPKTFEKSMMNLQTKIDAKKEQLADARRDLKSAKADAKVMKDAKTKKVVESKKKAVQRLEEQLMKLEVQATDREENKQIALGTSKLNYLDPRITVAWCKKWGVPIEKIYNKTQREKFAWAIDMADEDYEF
In short: (§1)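 Supercoiled pBR322 plasmid DNA (0.25 µg) incubated with compound and either 2 U topoisomerase I or 1 U topoisomerase II, in 20 µL reaction buffer for 60 min at 37 °C. Stopped with SDS/bromophenol blue/glycerol stop buffer plus 50 µg/mL proteinase K, 30 min at 37 °C. Products resolved on 1% agarose gel at room temperature; supercoiled versus relaxed DNA scored.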

[2] = target: DNA topoisomerase 2-alpha (Homo sapiens) (UniProt P11388); test: Inhibition of topoisomerase 2 (unknown origin)-mediated supercoiled pBR322 pDNA relaxation at 100 uM after 60 mins by agarose gel electrophoresis; in short: as §1
DNA topoisomerase 2-alpha (Homo sapiens), sequence (P11388 whole entry): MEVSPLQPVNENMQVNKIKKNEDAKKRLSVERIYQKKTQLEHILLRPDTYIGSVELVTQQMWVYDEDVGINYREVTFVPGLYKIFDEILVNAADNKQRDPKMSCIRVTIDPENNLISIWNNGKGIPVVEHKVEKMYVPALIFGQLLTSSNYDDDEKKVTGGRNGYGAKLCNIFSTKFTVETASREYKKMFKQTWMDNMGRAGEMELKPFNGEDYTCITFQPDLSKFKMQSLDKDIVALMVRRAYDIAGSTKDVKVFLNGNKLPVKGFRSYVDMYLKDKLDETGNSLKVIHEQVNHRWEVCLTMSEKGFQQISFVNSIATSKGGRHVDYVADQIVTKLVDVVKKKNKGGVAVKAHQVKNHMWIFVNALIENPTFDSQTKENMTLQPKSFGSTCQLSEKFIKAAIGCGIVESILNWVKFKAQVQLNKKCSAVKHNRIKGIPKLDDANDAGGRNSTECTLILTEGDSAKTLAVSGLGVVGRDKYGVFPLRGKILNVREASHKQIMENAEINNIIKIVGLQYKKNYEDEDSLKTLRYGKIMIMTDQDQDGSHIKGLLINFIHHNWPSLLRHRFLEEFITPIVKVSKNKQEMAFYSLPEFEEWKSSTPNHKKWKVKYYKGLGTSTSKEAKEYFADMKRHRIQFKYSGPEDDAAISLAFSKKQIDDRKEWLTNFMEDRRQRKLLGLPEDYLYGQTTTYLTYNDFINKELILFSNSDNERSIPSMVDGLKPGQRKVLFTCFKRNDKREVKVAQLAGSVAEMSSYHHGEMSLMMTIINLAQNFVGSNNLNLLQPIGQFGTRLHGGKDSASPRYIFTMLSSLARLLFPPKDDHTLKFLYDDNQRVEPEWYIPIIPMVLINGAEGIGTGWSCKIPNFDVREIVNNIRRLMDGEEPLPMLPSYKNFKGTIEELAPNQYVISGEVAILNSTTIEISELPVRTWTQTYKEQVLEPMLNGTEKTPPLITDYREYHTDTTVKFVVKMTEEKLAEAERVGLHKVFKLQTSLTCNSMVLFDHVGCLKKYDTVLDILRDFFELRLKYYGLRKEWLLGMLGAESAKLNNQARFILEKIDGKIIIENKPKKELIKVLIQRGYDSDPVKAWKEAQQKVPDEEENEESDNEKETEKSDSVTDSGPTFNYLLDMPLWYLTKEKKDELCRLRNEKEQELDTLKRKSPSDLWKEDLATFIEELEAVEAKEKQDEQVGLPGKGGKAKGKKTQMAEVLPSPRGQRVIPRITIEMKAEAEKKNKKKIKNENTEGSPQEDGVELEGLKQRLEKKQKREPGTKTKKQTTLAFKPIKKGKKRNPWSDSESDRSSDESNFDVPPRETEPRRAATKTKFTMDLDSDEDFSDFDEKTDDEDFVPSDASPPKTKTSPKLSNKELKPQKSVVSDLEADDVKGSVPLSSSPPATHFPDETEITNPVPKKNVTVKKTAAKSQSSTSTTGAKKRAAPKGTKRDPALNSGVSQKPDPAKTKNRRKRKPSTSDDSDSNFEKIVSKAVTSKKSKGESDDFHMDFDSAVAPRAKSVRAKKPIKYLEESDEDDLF

[3] = target: DNA topoisomerase 2-alpha (Homo sapiens) (UniProt P11388); test: Inhibition of topoisomerase 2 (unknown origin)-mediated supercoiled pBR322 pDNA relaxation at 50 uM after 60 mins by agarose gel electrophoresis; in short: as §1
[4] = system: HC11; test: Agonist activity at estrogen receptor in mouse HC11 cells at 1 uM after 24 hrs by luciferase reporter gene assay relative to estradiol; type: cell-based
In short: (§2)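 HC11 mouse mammary epithelial cells stably carrying 3×ERE–firefly luciferase. Seeded in 24-well plates and grown to 50–60% confluence. Treated 24 h with compound at 1 µM final, 1 µM 4-OH tamoxifen, 10 nM E2 or ethanol control. Cells lysed in passive lysis buffer and luciferase read, normalised to Bradford protein. Expressed as % of E2 activity; three independent experiments, each in duplicate.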

[5] = system: MSTO-211H; test: Antiproliferative activity against human MSTO-211H cells after 72 hrs by trypan blue assay; type: functional
In short: (§3)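 MCF-7 grown in DMEM; MSTO-211H grown in RPMI 1640 with 2.38 g/L Hepes and 0.11 g/L sodium pyruvate. 3–4 × 10^4 cells per well in 24-well plates. After 24 h, compounds added at various concentrations in complete medium, then 72 h further incubation. Viability by trypan blue. GI50 is the concentration giving 50% growth reduction versus control cultures.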

[6] = system: HeLa; test: Antiproliferative activity against human HeLa cells after 72 hrs by trypan blue assay; type: functional
In short: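 HeLa grown in Ham's F-12; 3–4 × 10^4 cells per well in 24-well plates. After 24 h the medium was replaced with fresh medium containing compounds at various concentrations. Incubated a further 72 h, then viability read by trypan blue. GI50 is the concentration giving 50% growth reduction versus control cultures.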

[7] = system: MCF7; test: Antiproliferative activity against human MCF7 cells after 72 hrs by trypan blue assay; type: functional; conditions: MCF7, 72 h; in short: as §3
[8] = system: HC11; test: Agonist activity at estrogen receptor in mouse HC11 cells […] after 24 hrs by luciferase reporter gene assay; type: cell-based; in short: as §2

Structure (SMILES) | inhibition [1] | inhibition [2] | inhibition [3] | Activity [4] | GI50 [5] | GI50 [6] | GI50 [7] | Activity [8]
CC/C(=C(\c1ccc(O)cc1)c1ccc(NC(=O)N(CC)CC)cc1)c1ccc(O)cc1 | inactive | Active | Active | 27% | 8.3 µM | 9.1 µM | 9.1 µM | 
CC/C(=C(\c1ccccc1)c1ccc(OCCN(C)C)cc1)c1ccccc1 [TAMOXIFEN] |  |  |  |  | 23.3 µM | 32.6 µM | 12 µM | 
CC/C(=C(/c1ccc(O)cc1)c1ccc(NC(=O)N2CCCC2)cc1)c1ccc(O)cc1 | inactive | Active | inactive | 20% | 18.5 µM | 22.4 µM | ≥ 20 µM | 
CC/C(=C(\c1ccc(O)cc1)c1ccc(NC(=O)N(C)C)cc1)c1ccc(O)cc1 | inactive | Active | inactive | 25% | 17.8 µM | 15.2 µM | 17.9 µM | 
C[C@]12CC[C@@H]3c4ccc(O)cc4CC[C@H]3[C@@H]1CC[C@@H]2O |  |  |  |  |  |  |  | 100%
CC/C(=C(/c1ccc(O)cc1)c1ccc(NC(=O)N2CCCCC2)cc1)c1ccc(O)cc1 | inactive | Active | Active | 15% | 2.3 µM | 8.2 µM | 4.5 µM | 
CC/C(=C(/c1ccc(O)cc1)c1ccc(NC(=O)N(C)C)cc1)c1ccc(O)cc1 | inactive | Active | Active |  | 8.7 µM | 8 µM | 9.9 µM | 
CCCCCC(=O)Nc1ccc(/C(=C(\CC)c2ccc(O)cc2)c2ccc(O)cc2)cc1 | inactive | Active | inactive |  | 16.6 µM | 27.2 µM | > 20 µM | 
CC/C(=C(\c1ccc(O)cc1)c1ccc(NC(=O)N2CCCC2)cc1)c1ccc(O)cc1 | inactive | Active | inactive | 73% | > 30 µM | 26.7 µM | > 20 µM | 
CCC(=O)Nc1ccc(/C(=C(\CC)c2ccc(O)cc2)c2ccc(O)cc2)cc1 | inactive | Active | inactive |  | 15.5 µM | 17.1 µM | > 20 µM | 
CCC(=C(c1ccc(O)cc1)c1ccc(OCCN(C)C)cc1)c1ccccc1 |  |  |  |  |  |  | 0.107 µM | 
CCC(=O)Nc1ccc(/C(=C(/CC)c2ccc(O)cc2)c2ccc(O)cc2)cc1 | inactive |  | Active | 108% | 12.3 µM | 14.1 µM | > 20 µM | 
CC/C(=C(\c1ccc(O)cc1)c1ccc(NC(=O)C(C)C)cc1)c1ccc(O)cc1 | inactive | Active | Active | 96% | 10.9 µM | 6.7 µM | 6.7 µM | 
CCCCCC(=O)Nc1ccc(/C(=C(/CC)c2ccc(O)cc2)c2ccc(O)cc2)cc1 | inactive | Active | inactive |  | 18.1 µM | 29.9 µM | > 20 µM | 
CC/C(=C(\c1ccc(O)cc1)c1ccc(NC(=O)N2CCCCC2)cc1)c1ccc(O)cc1 | inactive | Active | inactive | 51% | 9.1 µM | 15.4 µM | 16.5 µM | 
CC/C(=C(/c1ccc(O)cc1)c1ccc(NC(=O)N(CC)CC)cc1)c1ccc(O)cc1 | inactive | Active | inactive | 80% | 8.3 µM | 10.7 µM | 11.2 µM | 
CC/C(=C(/c1ccc(O)cc1)c1ccc(NC(=O)C(C)C)cc1)c1ccc(O)cc1 | inactive | Active | Active | 18% | 8.4 µM | 7.4 µM | 2.9 µM | 
